# Screening results: PubChem, several laboratories
# H9c2 TAG inh = reduces triacylglycerol accumulation in H9c2 cells | Nile Red lipid (TAG) fluorescence; cells loaded with 200 µM oleic acid | inhibition, % at 12.5 µM | 230,000 tested, 0.66% active | AID 651582;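 active = pattern-corrected inhibition of lipid staining of at least 50% with the nuclear-stain viability signal not falling by more than 50%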;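 note: 0% = DMSO wells and 100% = triacsin C control wells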
# MT1-MMP act inh = blocks activation of human MT1-MMP; GFP/RFP ratio change, % at 20 µM; HT1080 RFP-PRO-GFP cells, GFP/RFP ratio fluorescence, overnight; percent of plate control window, DMSO zero; AID 651647; 360,000 tested, 0.061% active;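 active = GFP/RFP ratio change of at least 30% with cell ATP level not reduced by more than half and red fluorescence within 50% of control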
#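 Assay system: HT1080 RFP-PRO-GFP cells. Benchmarks: DMSO vehicle wells and RFP-L50D-GFP reporter cell wells. Times: overnight cell settling, then overnight compound exposure, 37 °C, 5% CO2. Compound: 20 µM single dose, 1% DMSO. Read-out basis: GFP/RFP fluorescence ratio.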
# H9c2 protect = protects H9c2 cardiomyocytes from peroxide injury; H2O2 injury protection, ATPLite, 2 h; protection from H2O2 cell death, % at 20 µM; 360,000 tested, 0.63% active; AID 588492;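 active = compounds giving at least 50% protection of heart cells from peroxide-induced death in the single-dose screen, raw or plate-pattern-corrected value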;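 note: 0% = DMSO wells with peroxide and 100% = DMSO wells without peroxide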
# DAGLB inhibitor = blocks human DAGLB lipase activity. Q8NCG7. HEK293T DAGLB membrane lysate, EnzChek fluorogenic substrate. inhibition, % at 5.17 µM. 340,000 tested, 0.059% active. AID 504411; in the data active = inhibition above about 34%;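 note: 0% = enzyme with vehicle and 100% = wells lacking enzyme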
# Target sequence (Q8NCG7 whole entry, looked up): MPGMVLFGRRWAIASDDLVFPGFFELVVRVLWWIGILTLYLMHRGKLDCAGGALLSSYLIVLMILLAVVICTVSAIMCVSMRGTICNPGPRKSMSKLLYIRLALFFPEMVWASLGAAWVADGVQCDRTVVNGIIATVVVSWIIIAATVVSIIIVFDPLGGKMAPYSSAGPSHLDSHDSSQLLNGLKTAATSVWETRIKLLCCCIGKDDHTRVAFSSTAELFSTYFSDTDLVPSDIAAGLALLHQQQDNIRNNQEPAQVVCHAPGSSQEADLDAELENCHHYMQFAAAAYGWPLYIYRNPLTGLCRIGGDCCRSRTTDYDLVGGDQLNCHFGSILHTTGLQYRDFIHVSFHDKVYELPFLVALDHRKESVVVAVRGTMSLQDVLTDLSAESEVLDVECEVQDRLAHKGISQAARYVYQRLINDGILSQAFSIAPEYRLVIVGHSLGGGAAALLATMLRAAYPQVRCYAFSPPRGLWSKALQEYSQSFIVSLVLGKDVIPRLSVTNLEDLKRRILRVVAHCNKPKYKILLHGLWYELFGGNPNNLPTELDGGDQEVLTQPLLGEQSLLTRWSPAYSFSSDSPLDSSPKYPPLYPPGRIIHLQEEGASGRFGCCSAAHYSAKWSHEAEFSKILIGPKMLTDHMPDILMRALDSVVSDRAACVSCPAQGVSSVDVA
# DDE Tn7 FP inh = disrupts Tn7 cyclic peptide binding to fibrin D-Dimer-E complex; FP displacement of FITC-Tn7 peptide from fibrin DD(E); 0% = median of compound wells per plate; inhibition, % at 8.3 µM; 370,000 tested, 0.13% active;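 active = inhibition above the mean of compounds falling within the control limits plus 3 SD of them, cut at about 14% in these data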;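 note: 0% = plate median of compound wells and 100% = 10 µM Aha-Tn7 peptide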
#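 Assay system: Fibrin-DD(E) protein isolated from polymerized human fibrin clots; read-out basis: percent inhibition; medium: Tris/NaCl/CaCl2 buffer, pH 7.8; signal: FP measurement; incubation: 10 min plus 3 h, room temperature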
# DDE Tn6 FP inh = inhibitors of Tn6 peptide binding to human fibrin DD(E); Fibrin DD(E) TRITC-Tn6 fluorescence polarization displacement; P02675; 370,000 tested, 0.21% active; inhibition, % at 8.3 µM; AID 720509;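 active = inhibition above a per-campaign cutoff: mean of compounds within control limits plus 3 SD, cut at about 15% in these data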;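 note: 0% = median of all compound wells on the plate and 100% = blocking peptide control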
# Starred values were filed as active, the others as inactive; i = inactive; · = not tested or not shown; + = active, no number. A selection: hits, their analogues and other compounds. The true share with any hit is near 1.4%.
SMILES,H9c2 TAG inh,MT1-MMP act inh,H9c2 protect,DAGLB inhibitor,DDE Tn7 FP inh,DDE Tn6 FP inh
CCc1ccc(OC2=NS(=O)(=O)c3ccccc32)cc1,1.3,-3.3,-4.6,-0.1,-2.7,6.2
CC(C)NC(=O)Cn1c(-c2cncs2)nc2ccccc21,·,·,·,·,-0.3,4.7
COc1ccc(S[C@]2(C(=O)N3CCN(c4ncccn4)CC3)CC(=O)N(c3ccsc3)[C@@H]2c2ccc(OC)cc2)cc1,·,·,·,·,-3.9,1.9
CC(=O)c1cccc(-c2cnc3c(NC=O)cc(-c4ccccc4F)cn23)c1,5.8,-2.6,58.7*,·,7.9,5.6
COc1cccc(/C=N/NC(=O)C(=O)NCc2cccnc2)c1O,·,6.9,79.4*,0.8,-1.0,-3.8
COC(=O)Nc1nc2ccc(C(=O)c3cccs3)cc2[nH]1,45.4,15.8,-5.1,2.2,-9.6,-14.3
COc1cc(/C=C(\C#N)c2nc3ccc(C)cc3[nH]2)c([N+](=O)[O-])cc1OC,2.3,-1.9,84.8*,3.5,1.6,-4.8
COc1ccccc1N(C(=O)CCl)c1cn(C(C)=O)c2ccccc12,73.7*,-25.0,-6.1,1.4,1.7,1.0
Cn1c(=O)c2c(nc(CN3CCN(C(=O)c4ccco4)CC3)n2CCCc2ccccc2)n(C)c1=O,-5.5,-0.5,52.0*,-1.6,0.8,-5.5
CC(CNC(=O)C(C)(C)C)NC(=O)C(C)(C)C (centres undefined),-6.7,-2.6,2.0,0.5,8.8,-7.7
CC(=O)N[C@@H](C)CCc1ccc(Oc2ccc(OC(C)C)nc2)cc1,·,·,·,·,-0.3,-1.4
O=C(NCCc1c[nH]c2ccccc12)OCc1cn(Cc2ccc(C(F)(F)F)cc2)nn1,·,·,·,·,-1.3,11.0
O=C(CCc1nc2ccccc2c(=O)[nH]1)OCc1ccccc1F,·,-0.3,25.1,-2.4,4.3,4.3
CC(/C=C/c1ccccc1)=N/NC(=O)c1cc([N+](=O)[O-])cc([N+](=O)[O-])c1,·,-0.9,64.8*,3.0,8.5,-2.7
Cn1c(=O)c(NCCc2ccccc2)c2c3c(cccc31)C(=O)c1ccccc1-2,·,-66.8,46.0,i,-1.0,+
O=C(NN=Cc1cccc([N+](=O)[O-])c1)c1cc(-c2cccnc2)nc2ccccc12,-11.3,-4.3,51.0*,-2.3,-2.0,2.9
CC1CCCN(Cc2nc3c(c(=O)n(C)c(=O)n3C)n2CCCc2ccccc2)C1 (centres undefined),2.3,2.0,55.2*,-5.0,-1.8,-5.6
CCOC(=O)Nc1ccc(C)cc1NC(=O)OCC,1.9,-3.1,7.6,-0.5,-7.8,1.3
O=C(/C=C/c1ccccc1)NC(=S)NNC(=O)c1cccnc1,-9.1,4.8,-7.0,-1.0,0.1,2.1
CCC(=O)NC(c1cc(Cl)c2cccnc2c1O)C(C)C (centres undefined),37.8,8.3,41.5,8.1,-4.1,1.7
CC(C)=CCc1c(O)ccc2c1OC(c1ccc(O)c(O)c1)CC2=O (centres undefined),·,-20.7,53.9*,2.1,2.7,0.0
O=C(CNC(=O)c1ccc2c(c1)OCCO2)N/N=C/c1ccc(O)cc1O,·,3.2,71.5*,0.6,-1.0,10.6
N#Cc1c(-c2cccs2)cc(-c2cccnc2)nc1N,12.8,-2.1,72.6*,0.8,0.7,6.2
O=C(Cc1n[nH]c(=O)c2ccccc12)OCC(=O)c1ccccc1,16.7,-0.2,61.2*,0.3,-6.7,-0.8
CCOC(=O)[C@]12CCCC=C1N(CCCOC)C(=O)[C@@H]2CC(=O)NCc1ccc(OC)c(OC)c1,·,·,·,·,2.7,-0.9
Cc1cc(Br)ccc1OCCCN1CCC(C(O)(c2ccccc2)c2ccccc2)CC1,·,·,·,·,6.1,6.0
CC(C)(CCC(=S)N1CCOCC1)c1ccccc1,7.1,-6.4,-2.6,1.5,6.8,5.7
Cn1c(=O)c(NCCO)c2c3c(cccc31)C(=O)c1ccccc1-2,-61.2,-186.0,6.0,-165.8,-8.1,37.2*
